EC50 and IC50 data for 21 compounds are collected here from ChEMBL document CHEMBL1133874, “Synthesis of N(1)-substituted analogues of (2R,4R)-4-amino-pyrrolidine-2,4-dicarboxylic acid as agonists, partial agonists, and antagonists of group II metabotropic glutamate receptors” (Bioorg Med Chem Lett, 2001).

Each structure is given as a SMILES string.

T1 sequence (P31422 whole entry): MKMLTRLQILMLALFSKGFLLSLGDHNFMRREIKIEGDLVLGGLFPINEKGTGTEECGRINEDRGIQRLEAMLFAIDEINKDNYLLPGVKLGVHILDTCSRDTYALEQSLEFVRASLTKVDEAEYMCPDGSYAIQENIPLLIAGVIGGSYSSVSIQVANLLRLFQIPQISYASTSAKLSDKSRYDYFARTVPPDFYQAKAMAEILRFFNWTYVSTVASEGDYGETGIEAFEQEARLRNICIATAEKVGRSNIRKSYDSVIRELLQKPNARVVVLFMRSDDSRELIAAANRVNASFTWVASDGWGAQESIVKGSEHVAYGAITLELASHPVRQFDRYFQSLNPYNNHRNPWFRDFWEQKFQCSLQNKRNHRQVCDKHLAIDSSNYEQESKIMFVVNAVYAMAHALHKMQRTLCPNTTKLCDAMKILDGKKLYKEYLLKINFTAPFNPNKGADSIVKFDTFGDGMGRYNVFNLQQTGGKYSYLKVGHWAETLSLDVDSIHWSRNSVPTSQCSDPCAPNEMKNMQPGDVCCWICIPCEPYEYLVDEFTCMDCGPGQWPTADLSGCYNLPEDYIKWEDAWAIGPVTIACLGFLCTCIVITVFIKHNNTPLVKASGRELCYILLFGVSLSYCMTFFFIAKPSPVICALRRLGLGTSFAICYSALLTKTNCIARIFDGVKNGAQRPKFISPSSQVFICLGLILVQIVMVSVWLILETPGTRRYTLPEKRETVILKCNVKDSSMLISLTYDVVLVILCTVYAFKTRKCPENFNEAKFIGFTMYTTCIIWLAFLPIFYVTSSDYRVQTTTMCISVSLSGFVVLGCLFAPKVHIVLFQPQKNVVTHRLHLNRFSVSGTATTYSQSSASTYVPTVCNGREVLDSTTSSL
T2 sequence (P31421 whole entry): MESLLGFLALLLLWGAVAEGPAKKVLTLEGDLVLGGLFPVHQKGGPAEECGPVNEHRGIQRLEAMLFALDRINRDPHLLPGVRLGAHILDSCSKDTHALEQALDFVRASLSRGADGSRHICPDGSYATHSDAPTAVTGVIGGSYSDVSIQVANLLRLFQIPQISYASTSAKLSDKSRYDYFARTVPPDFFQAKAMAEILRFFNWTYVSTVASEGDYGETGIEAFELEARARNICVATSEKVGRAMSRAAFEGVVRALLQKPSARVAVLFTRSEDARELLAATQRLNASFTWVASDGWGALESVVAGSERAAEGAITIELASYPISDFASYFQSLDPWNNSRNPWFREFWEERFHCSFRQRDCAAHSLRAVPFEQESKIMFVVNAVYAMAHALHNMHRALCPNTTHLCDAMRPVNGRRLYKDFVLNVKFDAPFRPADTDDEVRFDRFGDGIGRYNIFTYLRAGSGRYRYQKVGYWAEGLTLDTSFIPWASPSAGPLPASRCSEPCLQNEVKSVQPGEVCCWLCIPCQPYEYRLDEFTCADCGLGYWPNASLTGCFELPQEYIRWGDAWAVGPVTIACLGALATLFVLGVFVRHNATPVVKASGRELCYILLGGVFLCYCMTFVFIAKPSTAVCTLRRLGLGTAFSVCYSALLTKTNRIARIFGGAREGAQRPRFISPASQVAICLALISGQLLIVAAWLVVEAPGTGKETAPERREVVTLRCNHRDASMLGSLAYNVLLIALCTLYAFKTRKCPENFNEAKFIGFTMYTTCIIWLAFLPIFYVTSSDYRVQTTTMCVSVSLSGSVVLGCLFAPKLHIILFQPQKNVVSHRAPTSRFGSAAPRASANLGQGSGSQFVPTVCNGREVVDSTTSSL

The first test has as its target T1, Metabotropic glutamate receptor 3 (Rattus norvegicus, UniProt P31422). Kind of test: Effective concentration required for agonistic activity at Metabotropic glutamate receptor 3. The class given is functional. Put shortly: (§1)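 Agonist activity at mGluR3, stably expressed in CHO cells together with a chimeric construct. Dose-response curves; means ± SEM from at least three experiments run in triplicate.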
As usually defined, the EC50 is the concentration that produces a half-maximal response. Higher therefore signals lower potency in that assay. As to `N[C@]1(C(=O)O)C[C@H](C(=O)O)N(Cc2ccccc2[N+](=O)[O-])C1`, the EC50 is 6.8 µM.
Compound `Cl.Cl.Cl.N[C@]1(C(=O)O)C[C@H](C(=O)O)N(Cc2ccccn2)C1` gave an EC50 of 37 µM.
The compound `N[C@@]1(C(=O)O)CN[C@@H](C(=O)O)C1` gave an EC50 of 1.7 µM.

The next test has as its target T1, Metabotropic glutamate receptor 3. Kind of test: Inhibitory concentration required for antagonistic activity at Metabotropic glutamate receptor 3. The class given is functional.
What is called IC50 is the point on the concentration scale where inhibition reaches its midpoint. Take `N[C@]1(C(=O)O)C[C@H](C(=O)O)N(Cc2cccc([N+](=O)[O-])c2)C1`: the IC50 was 93 µM.
Still for that read-out and setting: then `CC(N)(C(=O)O)C1CC1C(=O)O` (configuration not stated), with 68 µM; and `CC(N)(C(=O)O)c1ccc(C(=O)O)cc1` (configuration not stated), with 270 µM.
Compound `COc1ccc(CN2C[C@@](N)(C(=O)O)C[C@@H]2C(=O)O)cc1` yielded an IC50 of 190 µM.
The same measure, in the same setting: then `N[C@]1(C(=O)O)C[C@H](C(=O)O)N(C(C(=O)O)c2ccccc2)C1` (some centres not stated), with 21 µM; and `N[C@]1(C(=O)O)C[C@H](C(=O)O)N(Cc2ccccc2O)C1`, with 27 µM.
`Cl.Cl.N[C@]1(C(=O)O)C[C@H](C(=O)O)N(Cc2ccccc2C#Cc2ccccc2)C1`: the IC50 is 23 µM.

Another test addresses T2, Metabotropic glutamate receptor 2 (Rattus norvegicus, UniProt P31421). Kind of test: Inhibitory concentration required for antagonistic activity at Metabotropic glutamate receptor 2; Not active. The class given is functional. The essentials: (§2)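 Antagonism at mGluR2 stably expressed in CHO cells, tested against 2 μM glutamate and read as forskolin-induced cAMP formation. Dose-response curves; means ± SEM from at least three experiments run in triplicate.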
In the case of `Cl.Cl.N[C@]1(C(=O)O)C[C@H](C(=O)O)N(Cc2cc([N+](=O)[O-])cc([N+](=O)[O-])c2)C1`, the IC50 entry is listed as “Not Active”.
The same measure, in the same setting: in the case of `Cl.Cl.N[C@]1(C(=O)O)C[C@H](C(=O)O)N(Cc2cccc(C(=O)O)c2)C1` it was “Not Active”.

The target in the next test is T3, Metabotropic glutamate receptor 6 (Rattus norvegicus, UniProt P35349). Kind of test: Effective concentration for agonistic activity at Metabotropic glutamate receptor 6; Not active. The class given is functional.
T3 sequence (P35349 whole entry): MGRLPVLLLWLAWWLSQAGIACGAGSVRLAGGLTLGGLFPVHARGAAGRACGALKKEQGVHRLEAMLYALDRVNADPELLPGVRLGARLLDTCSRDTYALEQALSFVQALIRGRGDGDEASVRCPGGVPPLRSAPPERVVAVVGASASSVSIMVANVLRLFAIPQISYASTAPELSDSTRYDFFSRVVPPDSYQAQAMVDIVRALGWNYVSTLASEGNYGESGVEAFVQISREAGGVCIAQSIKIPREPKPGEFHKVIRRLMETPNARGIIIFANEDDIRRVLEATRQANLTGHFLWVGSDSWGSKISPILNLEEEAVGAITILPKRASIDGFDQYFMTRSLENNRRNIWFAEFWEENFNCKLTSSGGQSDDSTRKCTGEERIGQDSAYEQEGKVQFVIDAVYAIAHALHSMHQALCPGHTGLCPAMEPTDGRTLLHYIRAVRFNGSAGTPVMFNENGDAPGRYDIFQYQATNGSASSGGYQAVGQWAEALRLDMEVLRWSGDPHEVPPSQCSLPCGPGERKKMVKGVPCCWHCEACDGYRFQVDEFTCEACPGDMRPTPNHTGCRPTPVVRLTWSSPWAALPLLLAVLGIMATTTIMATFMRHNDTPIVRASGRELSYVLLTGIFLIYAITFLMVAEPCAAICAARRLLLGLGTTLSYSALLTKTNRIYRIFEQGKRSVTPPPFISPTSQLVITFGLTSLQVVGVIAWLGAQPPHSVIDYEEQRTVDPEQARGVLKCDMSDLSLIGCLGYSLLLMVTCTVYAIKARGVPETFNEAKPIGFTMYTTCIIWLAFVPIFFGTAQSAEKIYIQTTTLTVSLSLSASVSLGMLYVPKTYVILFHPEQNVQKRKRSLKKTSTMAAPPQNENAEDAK
For `Cl.Cl.N[C@]1(C(=O)O)C[C@H](C(=O)O)N(Cc2ccccc2C(=O)O)C1`, the EC50 result is “Not Active”.
As to `CC(N)(C(=O)O)C1CC1C(=O)O` (configuration not stated), the EC50 result was “Not Active”.
The same measure, in the same setting: in the case of `Cl.Cl.Cl.Nc1ccccc1CN1C[C@@](N)(C(=O)O)C[C@@H]1C(=O)O` it was “Not Active”.
Regarding `CC(N)(C(=O)O)c1ccc(C(=O)O)cc1` (configuration not stated), the EC50 entry is on record as “Not Active”.
Consider `Cl.Cl.N[C@]1(C(=O)O)C[C@H](C(=O)O)N(Cc2ccc([N+](=O)[O-])cc2)C1`, for which the EC50 entry is “Not Active”.
In the case of `Cl.Cl.N[C@]1(C(=O)O)C[C@H](C(=O)O)N(Cc2cccc(O)c2)C1`, the EC50 result is recorded as “Not Active”.
Still for that read-out and setting: in the case of `Cl.Cl.N[C@]1(C(=O)O)C[C@H](C(=O)O)N(CC(=O)O)C1` it was “Not Active”; in that of `Cl.Cl.Cl.Nc1ccc(CN2C[C@@](N)(C(=O)O)C[C@@H]2C(=O)O)cc1`, “Not Active”; in that of `Cl.Cl.N[C@]1(C(=O)O)C[C@H](C(=O)O)N(Cc2ccccc2C#Cc2ccccc2)C1`, “Not Active”.
On the same count and under the same terms, in the case of `Cl.Cl.Cl.N[C@]1(C(=O)O)C[C@H](C(=O)O)N(Cc2ccccn2)C1` it was “Not Active”.
Still for that read-out and setting: then `N[C@@]1(C(=O)O)CN[C@@H](C(=O)O)C1`, with “Not Active”.

In another test the target is T1, Metabotropic glutamate receptor 3. Kind of test: Effective concentration required for agonistic activity at Metabotropic glutamate receptor 3; Not active. The class given is functional. Put shortly: as §1
In the case of `Cl.Cl.N[C@]1(C(=O)O)C[C@H](C(=O)O)N(Cc2cc([N+](=O)[O-])cc([N+](=O)[O-])c2)C1`, the EC50 result is “Not Active”.
On the same count and under the same terms, in the case of `Cl.Cl.N[C@]1(C(=O)O)C[C@H](C(=O)O)N(Cc2ccccc2C(=O)O)C1` it was “Not Active”.
On the same count and under the same terms, then `Cl.Cl.Cl.Nc1ccccc1CN1C[C@@](N)(C(=O)O)C[C@@H]1C(=O)O`, with “Not Active”.
Regarding `Cl.Cl.N[C@]1(C(=O)O)C[C@H](C(=O)O)N(Cc2ccc(C(=O)O)cc2)C1`, the EC50 entry was “Not Active”.
Take `Cl.Cl.N[C@]1(C(=O)O)C[C@H](C(=O)O)N(Cc2ccc([N+](=O)[O-])cc2)C1`: the EC50 entry is reported as “Not Active”.
As for `Cl.Cl.N[C@]1(C(=O)O)C[C@H](C(=O)O)N(Cc2cccc(O)c2)C1`, the EC50 result is recorded as “Not Active”.
Take `Cl.Cl.N[C@]1(C(=O)O)C[C@H](C(=O)O)N(Cc2cccc(C(=O)O)c2)C1`: the EC50 result is given as “Not Active”.
As to `Cl.Cl.N[C@]1(C(=O)O)C[C@H](C(=O)O)N(CC(=O)O)C1`, the EC50 entry is “Not Active”.
`Cl.Cl.Cl.Nc1ccc(CN2C[C@@](N)(C(=O)O)C[C@@H]2C(=O)O)cc1`: the EC50 result is “Not Active”.

The next test shares this target. Kind of test: Effective concentration required for partial agonistic activity at Metabotropic glutamate receptor 3; Partial agonist. The class given is functional. Put shortly:
as §1
`N[C@]1(C(=O)O)C[C@H](C(=O)O)N(Cc2ccc(O)cc2)C1` returned an EC50 of 7.5 µM.

The target is the same in a further test. Kind of test: Inhibitory concentration required for antagonistic activity at Metabotropic glutamate receptor 3; Not active. The class given is functional.
Regarding `Cl.Cl.N[C@]1(C(=O)O)C[C@H](C(=O)O)N(Cc2cc([N+](=O)[O-])cc([N+](=O)[O-])c2)C1`, the IC50 result is “Not Active”.
As for `Cl.Cl.N[C@]1(C(=O)O)C[C@H](C(=O)O)N(Cc2ccccc2C(=O)O)C1`, the IC50 result is “Not Active”.
Regarding `Cl.Cl.Cl.Nc1ccccc1CN1C[C@@](N)(C(=O)O)C[C@@H]1C(=O)O`, the IC50 result is “Not Active”.
On the same count and under the same terms, in the case of `Cl.Cl.N[C@]1(C(=O)O)C[C@H](C(=O)O)N(Cc2ccc(C(=O)O)cc2)C1` it was “Not Active”; in that of `Cl.Cl.N[C@]1(C(=O)O)C[C@H](C(=O)O)N(Cc2ccc([N+](=O)[O-])cc2)C1`, “Not Active”; in that of `Cl.Cl.N[C@]1(C(=O)O)C[C@H](C(=O)O)N(Cc2cccc(O)c2)C1`, “Not Active”.
As to `Cl.Cl.N[C@]1(C(=O)O)C[C@H](C(=O)O)N(Cc2cccc(C(=O)O)c2)C1`, the IC50 entry is “Not Active”.
Consider `Cl.Cl.N[C@]1(C(=O)O)C[C@H](C(=O)O)N(CC(=O)O)C1`, for which the IC50 entry is recorded as “Not Active”.
As for `Cl.Cl.Cl.Nc1ccc(CN2C[C@@](N)(C(=O)O)C[C@@H]2C(=O)O)cc1`, the IC50 result is listed as “Not Active”.

A further test addresses T3, Metabotropic glutamate receptor 6. Kind of test: Effective concentration required for agonistic activity at Metabotropic glutamate receptor 6. The class given is functional.
The compound `Cl.Cl.N[C@]1(C(=O)O)C[C@H](C(=O)O)N(Cc2cc([N+](=O)[O-])cc([N+](=O)[O-])c2)C1` gave an EC50 of 210 µM.
On to `N[C@]1(C(=O)O)C[C@H](C(=O)O)N(Cc2cccc([N+](=O)[O-])c2)C1`, for which it took 100 µM to reach a half-maximal effect (EC50).
Turning to `N[C@]1(C(=O)O)C[C@H](C(=O)O)N(Cc2ccccc2Br)C1`, a half-maximal response (EC50) required 310 µM.
The same measure, in the same setting: then `Cl.Cl.N[C@]1(C(=O)O)C[C@H](C(=O)O)N(Cc2ccc(C(=O)O)cc2)C1`, with 58 µM; and `COc1ccc(CN2C[C@@](N)(C(=O)O)C[C@@H]2C(=O)O)cc1`, with 320 µM; and `Cl.Cl.N[C@]1(C(=O)O)C[C@H](C(=O)O)N(Cc2cccc(C(=O)O)c2)C1`, with 57 µM.
Compound `N[C@]1(C(=O)O)C[C@H](C(=O)O)N(C(C(=O)O)c2ccccc2)C1` (some centres not stated) yielded an EC50 of 22 µM.
`N[C@]1(C(=O)O)C[C@H](C(=O)O)N(Cc2ccc(O)cc2)C1`: the EC50 was 74 µM.
`N[C@]1(C(=O)O)C[C@H](C(=O)O)N(Cc2ccccc2[N+](=O)[O-])C1` came in with a concentration for a half-maximal effect (EC50) of 110 µM.

The target in a further test is T2, Metabotropic glutamate receptor 2. Kind of test: Effective concentration required for partial agonistic activity at Metabotropic glutamate receptor 2; Partial agonist. The class given is functional.
As to `Cl.Cl.N[C@]1(C(=O)O)C[C@H](C(=O)O)N(Cc2ccc(C(=O)O)cc2)C1`, a half-maximal effect (EC50) was put at 4.7 µM.
On the same count and under the same terms, in the case of `Cl.Cl.N[C@]1(C(=O)O)C[C@H](C(=O)O)N(CC(=O)O)C1` it was 0.61 µM.
As to `Cl.Cl.Cl.Nc1ccc(CN2C[C@@](N)(C(=O)O)C[C@@H]2C(=O)O)cc1`, the EC50 was 2.3 µM.

The next test has the same target. Kind of test: Inhibitory concentration required for antagonistic activity at Metabotropic glutamate receptor 2. The class given is functional. Put shortly: as §2
`CC(N)(C(=O)O)c1ccc(C(=O)O)cc1` (configuration not stated) gave a half-inhibitory concentration (IC50) of 290 µM.

For the next test, the target named is T3, Metabotropic glutamate receptor 6. Kind of test: Effective concentration required for partial agonistic activity at Metabotropic glutamate receptor 6; Partial agonist. The class given is functional.
For `N[C@]1(C(=O)O)C[C@H](C(=O)O)N(Cc2ccccc2O)C1`, the response was half-maximal at 88 µM (EC50).

For another test, the target named is T2, Metabotropic glutamate receptor 2. Kind of test: Effective concentration required for agonistic activity at Metabotropic glutamate receptor 2; Not active. The class given is functional.
`Cl.Cl.N[C@]1(C(=O)O)C[C@H](C(=O)O)N(Cc2cc([N+](=O)[O-])cc([N+](=O)[O-])c2)C1`: the EC50 entry was “Not Active”.
For `Cl.Cl.N[C@]1(C(=O)O)C[C@H](C(=O)O)N(Cc2cccc(C(=O)O)c2)C1`, the EC50 entry is recorded as “Not Active”.

The target is the same in another test. Kind of test: Effective concentration required for agonistic activity at Metabotropic glutamate receptor 2. The class given is functional.
`Cl.Cl.N[C@]1(C(=O)O)C[C@H](C(=O)O)N(Cc2ccccc2C(=O)O)C1` displayed an EC50 of 33 µM. This lies in the double-digit micromolar range.
Same read-out and setting: then `Cl.Cl.Cl.Nc1ccccc1CN1C[C@@](N)(C(=O)O)C[C@@H]1C(=O)O`, with 35 µM.
Same read-out and setting: then `Cl.Cl.N[C@]1(C(=O)O)C[C@H](C(=O)O)N(Cc2ccc([N+](=O)[O-])cc2)C1`, with 160 µM; and `Cl.Cl.N[C@]1(C(=O)O)C[C@H](C(=O)O)N(Cc2cccc(O)c2)C1`, with 950 µM; and `N[C@]1(C(=O)O)C[C@H](C(=O)O)N(Cc2ccc(O)cc2)C1`, with 24 µM.
As for `N[C@]1(C(=O)O)C[C@H](C(=O)O)N(Cc2ccccc2[N+](=O)[O-])C1`, the EC50 came to 4 µM.
For `N[C@]1(C(=O)O)C[C@H](C(=O)O)N(Cc2ccccc2O)C1`, a half-maximal response (EC50) required 6.1 µM.
Turning to `Cl.Cl.Cl.N[C@]1(C(=O)O)C[C@H](C(=O)O)N(Cc2ccccn2)C1`, the EC50 stood at 37 µM.
Regarding `N[C@@]1(C(=O)O)CN[C@@H](C(=O)O)C1`, a half-maximal effect (EC50) was put at 0.48 µM.
